Results published in paper PMC3886125 (Molecular nutrition & food research, 2012).
Marks after values point to notes of the source that are not given here.

Legend:
[1] = Xanthones in serum; type: in vivo, Balb/c nu/nu mice; conditions: for Identified in serum by HPLC-MS: mice fed diet with α-MG, not detected by HPLC-DAD
[2] = Xanthones in tumor tissue; type: in vivo, Balb/c nu/nu mice; conditions: for Tumor at 2 weeks, Free / Tumor at 4 weeks, Free / Tumor at 2 weeks, Conjugates / Tumor at 4 weeks, Conjugates: tumor tissue, diet 901 mg/kg xanthones; for Tumor at 2 weeks, Free / Tumor at 2 weeks, Conjugates: 2 weeks after injection of HT-29 cells; for Tumor at 4 weeks, Free / Tumor at 4 weeks, Conjugates: 4 weeks after injection of HT-29 cells; for Tumor at 2 weeks, Conjugates / Tumor at 4 weeks, Conjugates: nd = not detected; for Share of total xanthones in tumors: tentatively identified
[3] = tested on: HT-29 cells; assay: HT-29 colon cell xenograft growth in mice fed diet with α-MG; type: in vivo, Balb/c nu/nu mice; conditions: diet 900 mg α-MG/kg
[4] = tested on: BcL-2; assay: BcL-2 in tumor tissue homogenates by ELISA; type: in vivo, Balb/c nu/nu mice; conditions: mice fed diet with α-MG; 4 weeks after injection of cells; control diet 17.2 ±0.8
[5] = tested on: β-catenin; assay: β-catenin in tumor tissue homogenates by ELISA; type: in vivo, Balb/c nu/nu mice; conditions: mice fed diet with α-MG; 4 weeks after injection of cells; control diet 19.1 ± 1.9
[6] = Food intake and body weight of mice fed diet with α-MG; type: in vivo, Balb/c nu/nu mice; conditions: 845 mg/kg α-MG (901 mg total xanthones/kg) in the diet
Summary of the method: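 Female athymic Balb/c nu/nu mice arrived at 4 weeks of age and were acclimated 4 days on AIN-93G diet. They were randomized (n = 24/group) to γ-irradiated AIN-93G without or with a nominal 900 mg/kg test compound, given ad libitum; actual diet content was determined by extraction. Food intake, appearance/behaviour and body weight were checked after 3 and 7 days. Groups were compared by one-way ANOVA with Dunnett's post-test.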

[7] = tested on: BcL-2; assay: BcL-2 content in HT-29 cells by ELISA; type: cell-based, human; conditions: 24 h
Summary of the method: (§1)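 HT-29 cells were seeded at 2 × 10⁵ cells/well in 6-well dishes. At 70% confluence, monolayers got basal McCoy's medium without or with test compound (6 and 12 µmol/L) for 24 h at 37°C. Cells were washed twice with ice-cold PBS and pelleted (800 × g, 4°C, 10 min), then lysed in ice-cold lysis buffer. Protein was measured with a commercial ELISA kit. Data are means ± SD versus control, compared by Welch's unpaired t-test.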

[8] = tested on: β-catenin; assay: β-catenin content in HT-29 cells by ELISA; type: cell-based, human; conditions: 24 h
Summary of the method: as §1

[9] = human subjects after mangosteen juice blend containing 94 mg/mL α-MG; cited from earlier work
[10] = rats, gastric administration of 20 mg/kg in water containing 2% ethanol plus 2% Tween-80; cited from earlier work
[11] = Xanthones in liver; type: in vivo, Balb/c nu/nu mice; conditions: control- and tumor-bearing mice; tentatively identified
[12] = 2 weeks after injection of HT-29 cells
[13] = 4 weeks after injection of HT-29 cells
[14] = 6 µmol/L, preconfluent HT-29 cells

COc1c(O)cc2oc3cc4c(c(O)c3c(=O)c2c1CC=C(C)C)C=CC(C)(C)O4 [9-Hydroxycalabaxanthone]
Identified in serum by HPLC-MS [1]: Low concentrations
Tumor at 2 weeks, Free [2]: 0.22 ± 0.09 ^a) µg/g
Tumor at 4 weeks, Free [2]: 0.32 ± 0.11 ^a) µg/g

COc1c(O)cc2oc3cc(O)c(CC=C(C)C)c(O)c3c(=O)c2c1CC=C(C)C [α-MG, α-mangostin]
Tumor mass less than control diet [3, 12]: 27%
Tumor volume less than in mice fed the diet without α-MG [3, 12]: 41%
Tumor mass less than control diet [3, 13]: 41%
Tumor volume less than in mice fed the diet without α-MG [3, 13]: 36%
BcL-2 concentration in tumors [4]: 3.9 ± 0.5 pg/mg protein
β-catenin concentration in tumors [5]: 11.2 ± 0.7 pg/mg protein
Body weight [6]: not significantly altered
Food intake [6]: not significantly altered
Concentration of conjugated α-MG in serum ([1]; mice with tumors for 2 weeks): 1000 ± 100 ng/mL
α-MG in serum, without enzyme treatment (free) ([1]; nontumor-bearing and tumor-bearing mice fed diet with α-MG for 5 weeks): 15 ± 1 ng/mL
Concentration of total α-MG in serum ([1]; nontumor-bearing mice, 4 weeks, glucuronidase/sulfatase treated): 1900 ± 300 ng/mL
Share of tumor α-MG that is conjugated ([2]; 2 weeks postinjection): 60%
Free and conjugated α-MG concentration in tumor tissue ([2]; 4 weeks postinjection): 3.6 ± 0.1
Share of tumor α-MG that is conjugated ([2]; 4 weeks postinjection): 52%
Tumor at 2 weeks, Free [2]: 0.51 ± 0.02 ^b) µg/g
Tumor at 2 weeks, Conjugates [2]: 0.76 ± 0.03 ^c) µg/g
Tumor at 4 weeks, Free [2]: 1.71 ± 0.06 ^a) µg/g
Tumor at 4 weeks, Conjugates [2]: 1.87 ± 0.06 ^a) µg/g
Decrease of BcL-2 vs vehicle only [7, 14]: 27 ± 3%
Cellular content of BcL-2 less than control cultures ([7]; 12 µmol/L, HT-29 cells): 44 ± 4%
Decrease of β-catenin vs vehicle only [8, 14]: 24 ± 2%
Cellular content of β-catenin less than control cultures ([8]; 12 µmol/L, HT-29 cells): 39 ± 3%
Cmax of free α-MG in plasma [9]: 3.1 µM
Absorption [10]: extremely low

COc1cc2oc3cc(O)c(OC)c(CC=C(C)C)c3c(=O)c2c(O)c1CC=C(C)C [β-MG, β-mangostin]
Identified in serum by HPLC-MS [1]: Low concentrations
Share of total xanthones in tumors ([2]; 2 weeks after injection): 41%
Phase II conjugates as share of tumor β-MG ([2]; 4 weeks): 40%
Share of total xanthones in tumors ([2]; 4 weeks after injection): 45%
Tumor at 2 weeks, Free [2]: 1.54 ± 0.16 ^b) µg/g
Tumor at 2 weeks, Conjugates [2]: not detected
Tumor at 4 weeks, Free [2]: 2.68 ± 0.17 ^a) µg/g
Tumor at 4 weeks, Conjugates [2]: 1.83 ± 0.17 ^b) µg/g
Share of the total xanthones in the liver [11]: approx. 85%
